Measurements reported in paper PMC11718131 (Communications Biology, 2025).
Peptide text beside a SMILES is read from it. * marks the point of attachment. Cbz = O=C(OCc1ccccc1)*

How the values were obtained:
[1] = tested on: proteasome; GFP-CA2-DRD fusion in Jurkat cells; experiment: Proteasome inhibition assay; assay type: cell-based, human; conditions: 10 µM MG132, 4 h without ACZ after 24 h ACZ; versus vehicle
Outline: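 Cells then washed with fresh media and split in two: one arm […] 10 µM MG132 for 4 h. GFP expression read by flow cytometry.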

[2] = cited from earlier work
wildtype (WT) CA2 = conditions: in words; cited from earlier work
[3] = Huntington's disease; cited from earlier work

## CC(C)C[C@@H](C=O)NC(=O)[C@H](CC(C)C)NC(=O)[C@H](CC(C)C)NC(=O)OCc1ccccc1 [MG132] (Cbz-Leu-Leu-Leu-aldehyde)
[1]
  decrease in GFP levels after ACZ withdrawal: smaller decrease in GFP levels

## CC(=O)Nc1nnc(S(N)(=O)=O)s1 [ACZ, acetazolamide]
[2]; FDA-approved and clinically used doses
  total in vivo exposure levels: ~ 100 µM
[2]; approved doses, in words
  total concentrations in plasma and other tissues: micromolar range
Wildtype (WT) CA2
  affinity to CA2: low nanomolar affinity

## CC1(C)CC(Oc2ccc(-c3ccc(-c4cn[nH]c4)cc3O)nn2)CC(C)(C)N1 [branaplam]
[3]
  clinical trial outcome: halted because of drug-related side effects
